In ChEMBL document CHEMBL1129672, “Ionophore properties of monensin derivatives studied on human erythrocytes by 23Na NMR and K+ and H+ potentiometry: relationship with antimicrobial and antimalarial activities” (J Med Chem, 1996):
≈ marks a conversion by molar mass, not a printed value.

Experiments:
[1] = tested on: Bacillus cereus; test: Minimum Inhibitory concentration against Bacillus cereus ATCC 14579; type: functional
In short: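 Broth dilution in Mueller-Hinton broth pH 7.4, 24 h incubation at 27 °C. Ionophores diluted in DMSO across 18 tubes, 100 ug/mL down to 1.56 ng/mL.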

[2] = tested on: Plasmodium falciparum; test: In vitro inhibitory activity against Plasmodium falciparum; type: functional, organism-based
In short: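 Nigerian strain kept in human erythrocytes, 7% hematocrit, RPMI 1640 + 25 mM Hepes pH 7.4 + 10% AB+ serum, 37 °C, candle jar. Drugs from DMSO stocks (final solvent ≤0.25%), 1–2% hematocrit, 0.3–0.8% parasitemia, 48 h, then [3H]hypoxanthine 12–18 h. Filter-bound counts as % of drug-free control; IC50 from log dose plot, ≥2 experiments in triplicate.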

Row | Compound | MIC [1] [µg/mL] | IC50 [2] [µg/mL]
1 | Cc1ccc(S(=O)(=O)OC[C@]2(O)O[C@H](C)[C@@H](C)C[C@H]2C)cc1 | 0.78 (≈ 2.37 µM) | 0.00125 (≈ 0.00381 µM)
2 | C[C@@H]1C[C@H](C)[C@@H](C)O[C@@]1(O)COC(=O)c1cccs1 | 0.02 (≈ 0.0703 µM) | 0.0027 (≈ 0.00949 µM)
3 | C[C@@H]1C[C@H](C)[C@@H](C)OC1O (stereo partly specified) | 0.39 (≈ 2.7 µM) | 0.0119 (≈ 0.0827 µM)
4 | C[C@@H]1C[C@H](C)[C@@H](C)O[C@@]12COC(c1ccccc1)O2 (stereo partly specified) | 6.25 (≈ 23.8 µM) | 0.75 (≈ 2.86 µM)
5 | C[C@@H]1C[C@H](C)[C@@H](C)O[C@@]1(O)CO | 1.56 (≈ 8.95 µM) | 0.00165 (≈ 0.00947 µM)

Next, values leading:

Row | MIC [1] [µg/mL] | IC50 [2] [µg/mL] | Compound
6 | 0.05 (≈ 0.153 µM) | 0.00125 (≈ 0.00381 µM) | C[C@@H]1C[C@H](C)[C@@H](C)O[C@@]1(O)COC(=O)Nc1ccc(Cl)cc1
7 | 1.56 (≈ 7.79 µM) | 0.00075 (≈ 0.00375 µM) | C[C@@H]1C[C@H](C)[C@@H](C)O[C@@]12COC(=O)O2
8 | > 50 | 5.25 (≈ 29.8 µM) | C[C@H](C[C@H](C)[C@@H](C)O)[C@H](O)CO
